Experimental data as given in paper PMC6349498 (Drug testing and analysis, 2018).
Read-outs that look alike come from different tables or passages of the source.

Columns and labels:
[1] = OT stability in human urine; assay type: in vitro ADME; conditions: human urine spiked 9.9-385 ng/mL; 10°C; up to 5 days; LCMS
[2] = OT stability in human serum; assay type: in vitro ADME; conditions: added to human serum; 4°C or room temperature (23°C); up to 24 hours; LCMS
Method in brief: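 OT and OT-d5 were added to human serum and held at room temperature (~23°C) or 4°C for 24 h. Levels were compared with pre-incubation values. Serum (500 µL) was spiked with OT-d5, acidified with 4% phosphoric acid, then C18 SPE-purified. Quantitation was by HRAM orbitrap LCMS in positive heated ESI targeted SIM mode.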

[3] = assay type: in vivo, human
Method in brief: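 Healthy male and post-menopausal female volunteers self-dosed intranasally. Male: 100 IU (10 IU/puff, 5 puffs per nostril, alternating), then 20 IU (1 puff per nostril) after one-week washout. Female: 100 IU (50 IU/puff) compounded metered spray. Serum (male), urine and saliva were sampled baseline to 120–240 min and frozen at −80°C. Samples were C18 SPE-extracted with OT-d5 internal standard and analysed by orbitrap targeted SIM (m/z 562.25503); urine was creatinine-adjusted.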

OT stability in water = assay type: physicochemical; conditions: spiked 9.9, 24.8, 154 and 385 ng/mL in water; 10°C; up to 5 days; LCMS
Method in brief: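 Water was spiked with OT and OT-d5 at final 9.9, 24.8, 154 and 385 ng/mL and held at 10°C for variable times, matching the urine spikes. OT and OT-d5 levels were quantitated by HRAM orbitrap LCMS (positive heated ESI, targeted SIM). Means and standard deviation were reported.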

[4] = plasma from men and non-pregnant women; 60 minute incubation at 37°C; cited from earlier work
[5] = healthy volunteer, n=1, 100 IU intranasal (OxyLuv), saliva
[6] = male, human, serum, inhaled or intranasal, 100 IU

Row | Compound | stability in urine after the initial drop [1] | change in level compared to pre-incubation level [2] [%] | time after the peak at which levels decreased to below detection limits ([3]; 2 volunteers, 20 IU or 100 IU intranasal, serum, urine, saliva, summary) [h] | time of peak levels in serum, urine and saliva after each dose ([3]; 2 volunteers, 20 IU or 100 IU intranasal, summary over matrices) [min] | time of elimination of saliva OT to levels below LLOD ([3]; after intranasal OT, saliva, LLOD 10 pg/mL) [h] | time of peak saliva OT level ([3]; healthy volunteer, n=1, 20 IU intranasal (OxyLuv), saliva) [min] | peak saliva OT level [3, 5] | time of peak saliva OT level [3, 5] [min] | time of decrease of serum OT to baseline ([3]; healthy volunteer, n=1, 100 IU intranasal (OxyLuv), serum) [min] | time of peak urine OT excretion ([3]; healthy volunteer, n=1, 100 IU intranasal (OxyLuv), urine) [min] | Cmax [3, 6] [ng/mL] | Tmax [3, 6] [min] | stability in water (OT stability in water) | OT degradation in plasma [4]
1 | CC[C@H](C)[C@@H]1NC(=O)[C@H](Cc2ccc(O)cc2)NC(=O)[C@@H](N)CSSC[C@@H](C(=O)N2CCC[C@H]2C(=O)N[C@@H](CC(C)C)C(=O)NCC(N)=O)NC(=O)[C@H](CC(N)=O)NC(=O)[C@H](CCC(N)=O)NC1=O [OT, Oxytocin] | stayed at those low levels | < 15 | 1 to 2 | 15 to 30 | 2 to 3 | 15 | 392,000 pg/mL | 15 | ≤ 60 | 30 | 0.08 | 15 | remained stable | little or no OT degradation
2 | OT-leucyl-d3-glycinamide-d2 [OT-d5] | stayed at those low levels | < 15 |  |  |  |  |  |  |  |  |  |  | remained stable | 
